Measured values taken from PMC7341966 (Journal of medicinal chemistry, 2018).
Square brackets hold non-standard residues; d marks the D form. Peptide text beside a SMILES is read from it. * marks the point of attachment. X4 = CC[C@H](C)[C@@H](OC(=O)[C@H](Cc1ccccc1)N(C)C)C(=O)*; X1 = CC[C@H](C)[C@@H](OC(=O)/C=C/c1ccccc1)C(=O)*; X3 = CC[C@H](C)[C@@H](OC(=O)/C=C\c1ccccc1)C(=O)*; X5 = CC[C@H](C)[C@@H](OC(=O)C#Cc1ccccc1)C(=O)*; X2 = CC[C@H](C)[C@@H](OC(=O)CCc1ccccc1)C(=O)*; Hmp(2R,3S) = CC[C@H](C)[C@@H](O)C(=O)O; dNMeF = CN[C@H](Cc1ccccc1)C(=O)O; NMeL = CN[C@@H](CC(C)C)C(=O)O; dHiv = CC(C)[C@@H](O)C(=O)O

Columns and labels:
[1] = system: panel of 241 GPCR targets; assay: GPCR profiling, gpcrMAX and orphanMAX panels; format: cell-based; settings: 10 μM; hit = > 50% activity or inhibition
Method in brief: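 PathHunter β-arrestin enzyme fragment complementation in HEK293, CHO or U2OS lines stably expressing ProLink-tagged GPCR and EA-tagged β-arrestin. Test compound was 10 μM, one also at 20 μM; vehicle 1% final. Agonist mode: 90 or 180 min at 37 °C or RT. Chemiluminescence read after 1 h detection reagent. % activity/inhibition taken versus vehicle and control ligand.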

MDA-MB-231 cells [2] = assay: Transwell migration assay, MDA-MB-231 cells; format: cell-based; settings: 10 μM, 48 h
Method in brief: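 Transwell inserts with 8 μm pore PET membrane; MDA-MB-231 cells were exposed to test compound or solvent control. After incubation, non-migrated cells were wiped off, and migrated cells were crystal violet-stained and counted under a microscope.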

[3] = system: CXCR7, CCR10, OXTR, SSTR3, and TACR2; assay: GPCR secondary screen, dose-response against the five hits; format: cell-based; settings: up to 20 μM
Method in brief: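 Secondary β-arrestin (PathHunter) screen on the five receptors, run in agonist and antagonist modes. Dosing was 10 points by 3-fold serial dilution from 20 μM, in duplicate, with 1% vehicle. Chemiluminescent β-galactosidase read after 1 h detection at RT.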

Kallikrein 7 (KLK7) = Kallikrein 7 (KLK7) (Homo sapiens, UniProt P49862); assay: Protease inhibition assay, fluorescent peptide substrate; format: biochemical
Kallikrein 7 (KLK7), sequence (P49862 30-253): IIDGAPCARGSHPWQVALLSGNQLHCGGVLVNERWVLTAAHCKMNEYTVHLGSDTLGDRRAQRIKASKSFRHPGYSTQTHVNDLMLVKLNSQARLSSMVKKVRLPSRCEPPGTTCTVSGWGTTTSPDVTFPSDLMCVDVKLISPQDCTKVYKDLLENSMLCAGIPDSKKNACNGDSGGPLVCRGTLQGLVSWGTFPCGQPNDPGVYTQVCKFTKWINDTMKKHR

[4] = system: MDA-MB-231 breast cancer cells; assay: MTT cell viability assay in MDA-MB-231 cells; format: cell-based; settings: MDA-MB-231, 48 h; for cytotoxicity: MTT, up to 100 μM
Method in brief: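 MDA-MB-231 cells kept in DMEM with 10% FBS were seeded at 10,000 cells/well. After 24 h they were exposed to graded test compound or DMSO solvent control for 48 h. Viability was measured by MTT.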

OXTR = biological target: T1, OXTR (Homo sapiens, UniProt P30559); assay: PathHunter β-Arrestin GPCR assay, antagonist mode; format: cell-based; settings: dose-response starting at 20 μM, duplicate
T1 sequence (P30559 1-389): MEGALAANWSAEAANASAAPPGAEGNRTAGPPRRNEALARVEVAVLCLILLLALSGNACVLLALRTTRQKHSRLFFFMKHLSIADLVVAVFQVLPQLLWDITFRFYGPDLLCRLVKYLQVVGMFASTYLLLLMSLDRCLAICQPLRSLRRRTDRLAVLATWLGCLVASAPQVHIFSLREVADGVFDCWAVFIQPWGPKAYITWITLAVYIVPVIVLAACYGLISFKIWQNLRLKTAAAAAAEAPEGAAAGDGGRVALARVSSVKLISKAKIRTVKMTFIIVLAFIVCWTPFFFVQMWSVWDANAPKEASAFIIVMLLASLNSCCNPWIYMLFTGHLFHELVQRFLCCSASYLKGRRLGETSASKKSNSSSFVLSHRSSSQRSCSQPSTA

CCR10 = biological target: T2, CCR10 (Homo sapiens, UniProt P46092); assay: PathHunter β-Arrestin GPCR assay, antagonist mode; format: cell-based; settings: dose-response starting at 20 μM, duplicate
T2 sequence (P46092 1-362): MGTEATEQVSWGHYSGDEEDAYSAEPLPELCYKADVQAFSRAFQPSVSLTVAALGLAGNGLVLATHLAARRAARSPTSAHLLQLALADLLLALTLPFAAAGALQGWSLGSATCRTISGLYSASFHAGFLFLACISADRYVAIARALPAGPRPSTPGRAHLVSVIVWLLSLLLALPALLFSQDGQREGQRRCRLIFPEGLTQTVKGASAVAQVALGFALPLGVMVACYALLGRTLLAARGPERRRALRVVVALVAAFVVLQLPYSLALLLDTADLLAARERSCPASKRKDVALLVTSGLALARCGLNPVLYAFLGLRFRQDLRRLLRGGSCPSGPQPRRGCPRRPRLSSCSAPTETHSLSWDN

[5] = system: MDA-MB-468 breast cancer cells; assay: Transwell migration assay, MDA-MB-468 cells; format: cell-based; settings: 48 h
Method in brief: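 5000 MDA-MB-468 cells in DMEM with 10% FBS were treated with graded test compound or solvent control. They were seeded into 8 μm pore PET transwell inserts, with the same compound concentration in complete medium on the other side. After 48 h at 37 °C, 5% CO2, non-migrated cells were swabbed off, and migrated cells were crystal violet-stained and counted microscopically. Triplicate.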

[6] = system: MDA-MB-468 breast cancer cells; assay: Dsg-2 shedding in MDA-MB-468 cells; format: cell-based
[7] = biological target: KLK7 (substrates desmoglein-2 and E-cadherin) (Homo sapiens, UniProt P49862); assay: Cleavage of KLK7 downstream substrates, biochemical assay; settings: 10 μM
KLK7 (substrates desmoglein-2 and E-cadherin), sequence (P49862 30-253): as the sequence (P49862 30-253) above

SSTR3 = SSTR3 (Homo sapiens, UniProt P32745); assay: PathHunter β-Arrestin GPCR assay, antagonist mode; format: cell-based; settings: dose-response starting at 20 μM, duplicate
SSTR3, sequence (P32745 whole entry): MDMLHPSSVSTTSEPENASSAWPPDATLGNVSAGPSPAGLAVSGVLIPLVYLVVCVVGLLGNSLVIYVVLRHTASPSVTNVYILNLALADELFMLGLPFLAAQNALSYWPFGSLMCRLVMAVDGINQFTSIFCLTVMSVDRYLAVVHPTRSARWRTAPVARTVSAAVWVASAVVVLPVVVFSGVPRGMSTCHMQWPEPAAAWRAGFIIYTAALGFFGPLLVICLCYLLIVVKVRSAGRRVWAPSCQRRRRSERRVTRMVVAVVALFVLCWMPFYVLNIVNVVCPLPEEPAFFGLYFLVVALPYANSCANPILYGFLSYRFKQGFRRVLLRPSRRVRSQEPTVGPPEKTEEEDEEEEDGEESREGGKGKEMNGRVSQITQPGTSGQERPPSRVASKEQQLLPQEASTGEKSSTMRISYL

plasma kallikrein = settings: read-out: Ki plasma kallikrein; cited from earlier work
MDA-MB-231 cells [8] = assay: CCL27-induced proliferation of MDA-MB-231 cells; format: cell-based; settings: serum deprived conditions, 48 h
Method in brief: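 MDA-MB-231 cells (10,000/well) were seeded in serum-free DMEM for 24 h. For the CCL27 response, cells got graded CCL27 for 48 h. For inhibition, cells were pretreated with test compound for 2 h, then given CCL27 (1 μg/mL final) and incubated 48 h. Viability was read by MTT against solvent control. Mean ± SD, n = 3, two-tailed unpaired t test.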

For `CC[C@H](C)[C@@H](O)C(=O)N1CCC[C@H]1C(=O)NCC(=O)N(C)[C@@H](CC(C)C)C(=O)N[C@@H](C)C(=O)N(C)[C@H](Cc1ccccc1)C(=O)N1CCC[C@H]1C(=O)OC` [Compound 1, brintonamide A] ({Hmp(2R,3S)}-PG[NMeL]A[dNMeF]P-OMe), the “hits in GPCR profiling” value [1] was “did not show any hits”, the inhibition of migration (MDA-MB-231 cells [2]) was “inactive” and the “activity against the tested GPCR targets” value [3] was “did not show any activity”. The IC50 (Kallikrein 7 (KLK7)) was about 20 µM and the cytotoxicity [4] was “did not show any cytotoxicity”.

With `COC(=O)[C@@H]1CCCN1C(=O)[C@@H](Cc1ccccc1)N(C)C(=O)[C@H](C)NC(=O)[C@H](CC(C)C)N(C)C(=O)CNC(=O)[C@@H]1CCCN1C(=O)[C@H](O)C(C)C` [Compound 2, brintonamide B] (H-[dHiv]PG[NMeL]A[dNMeF]P-OMe) the “activity against the tested GPCR targets” value [3] was “did not show any activity” and the cytotoxicity [4] was “did not show any cytotoxicity”.

In the case of `CC[C@H](C)[C@@H](OC(=O)[C@H](Cc1ccccc1)N(C)C)C(=O)N1CCC[C@H]1C(=O)NCC(=O)N(C)[C@@H](CC(C)C)C(=O)N[C@@H](C)C(=O)N(C)[C@H](Cc1ccccc1)C(=O)N1CCC[C@H]1C(=O)OC` [Compound 3, brintonamide C] (X4-PG[NMeL]A[dNMeF]P-OMe), the “IC50 antagonist OXTR” value (OXTR) is reported as “did not show any activity” and the “IC50 antagonist CCR10” value (CCR10) is reported as “did not show any activity”.

With `CC[C@H](C)[C@@H](OC(=O)/C=C/c1ccccc1)C(=O)N1CCC[C@H]1C(=O)NCC(=O)N(C)[C@@H](CC(C)C)C(=O)N[C@@H](C)C(=O)N(C)[C@H](Cc1ccccc1)C(=O)N1CCC[C@H]1C(=O)OC` [Compound 4, brintonamide D] (X1-PG[NMeL]A[dNMeF]P-OMe) the “migration of MDA-MB-468 cells” value [5] was “inhibiting the migration”, the Dsg-2 shedding [6] was “unable to decrease Dsg-2 shedding” and the “IC50 antagonist CCR10” value (CCR10) was “submicromolar activity”. The “activity against the tested GPCR targets” value [3] was “active against all five tested GPCR targets”, the IC50 (Kallikrein 7 (KLK7)) was about 20 µM and the cytotoxic effects ([4]; up to 10 μM (Figure 6B)) was “no cytotoxic effects”. The “cleavage of KLK7 downstream substrates desmoglein-2 and E-cadherin” value [7] was “partially inhibited”.

In the case of `CC[C@H](C)[C@@H](OC(=O)/C=C\c1ccccc1)C(=O)N1CCC[C@H]1C(=O)NCC(=O)N(C)[C@@H](CC(C)C)C(=O)N[C@@H](C)C(=O)N(C)[C@H](Cc1ccccc1)C(=O)N1CCC[C@H]1C(=O)OC` [Compound 5, brintonamide E] (X3-PG[NMeL]A[dNMeF]P-OMe), the “IC50 antagonist SSTR3” value (SSTR3) is reported as “inactive”.

With `CC[C@H](C)[C@@H](OC(=O)CCc1ccccc1)C(=O)N1CCC[C@H]1C(=O)NCC(=O)N(C)[C@@H](CC(C)C)C(=O)N[C@@H](C)C(=O)N(C)[C@H](Cc1ccccc1)C(=O)N1CCC[C@H]1C(=O)OC` [Compound 6, dehydro-brintonamide D/E] (X2-PG[NMeL]A[dNMeF]P-OMe) the “IC50 antagonist SSTR3” value (SSTR3) was “inactive”.

For `CC[C@H](C)[C@@H](OC(=O)C#Cc1ccccc1)C(=O)N1CCC[C@H]1C(=O)NCC(=O)N(C)[C@@H](CC(C)C)C(=O)N[C@@H](C)C(=O)N(C)[C@H](Cc1ccccc1)C(=O)N1CCC[C@H]1C(=O)OC` [Compound 7, dihydro-brintonamide D/E] (X5-PG[NMeL]A[dNMeF]P-OMe), the “activity against the tested GPCR targets” value [3] was “did not exhibit any activity”.

For Ecallantide, the Ki (plasma kallikrein) is given as 0.025 nM.

B1: CCL27: C-C motif chemokine ligand 27, ligand of CCR10 (protein, UniProt Q9Y4X3 25-112, looked up)
C-C motif chemokine 27: FLLPPSTACCTQLYRKPLSDKLLRKVIQVELQEADGDCHLQAFVLHLAQRSICIHPQNPSLSQWFEHQERKLHGTLPKLNFGMLRKMG
With B1 the “cell proliferation in response to CCL27 stimulation” value (MDA-MB-231 cells [8]) was “increased in a dose-dependent manner”.
